Assay results from ChEMBL document CHEMBL3739355, “Design, synthesis and evaluation of bitopic arylpiperazinephenyl-1,2,4-oxadiazoles as preferential dopamine D3 receptor ligands” (Bioorg Med Chem, 2016).
Values joined by “and” are separate entries in the source; they are usually repeats but may differ in a detail not shown here. Equal values may be shown once.

Tests used:
D(2) dopamine receptor [1] = biological target: T1, D(2) dopamine receptor (Homo sapiens, UniProt P14416); assay: Displacement of [3H]-sulpiride from human dopamine D2 receptor expressed in HEK293 cells at 1 uM after 150 mins by liquid scintillation counting; format: cell-based
Outline: (§1)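 Transiently PEI-transfected HEK293 cells expressing human D2R or D3R, serum-free, rinsed ice-cold. Each ligand at a single concentration competed at 4 °C for 150 min with [³H]-sulpiride: 2.2 nM for D2R, 4.4 nM for D3R. Unbound label removed by three washes in ice-cold MEM/10 mM HEPES pH 7.4. Cells were lysed in 1% SDS and bound radioactivity read by liquid scintillation.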

D(3) dopamine receptor [2] = biological target: T2, D(3) dopamine receptor (Homo sapiens, UniProt P35462); assay: Displacement of [3H]-sulpiride from human dopamine D3 receptor expressed in HEK293 cells at 1 uM after 150 mins by liquid scintillation counting; format: cell-based; outline: as §1
Homo sapiens = species on record: Homo sapiens; assay: Selectivity ratio of Ki for human dopamine D2 receptor to Ki for human dopamine D3 receptor
D(3) dopamine receptor [3] = biological target: T2, D(3) dopamine receptor; assay: Displacement of [3H]-sulpiride from human dopamine D3 receptor expressed in HEK293 cells after 150 mins by liquid scintillation counting; format: cell-based
D(2) dopamine receptor [4] = biological target: T1, D(2) dopamine receptor; assay: Displacement of [3H]-sulpiride from human dopamine D2 receptor expressed in HEK293 cells after 150 mins by liquid scintillation counting; format: cell-based
Outline: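 HEK293 cells grown in MEM with 10% FBS and penicillin/streptomycin, PEI-transfected with human D2R plasmid (medium changed at 4 h, grown 24 h), then seeded and cultured overnight. Rinsed with ice-cold serum-free MEM, incubated with 2.2 nM [³H]-sulpiride plus varying ligand concentrations at 4 °C for 150 min. Washed three times in ice-cold MEM/10 mM HEPES pH 7.4, lysed in 1% SDS, scintillation counted. IC50 came from nonlinear regression curve fits.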

D(2) dopamine receptor [5] = biological target: T1, D(2) dopamine receptor; assay: Displacement of [3H]-sulpiride from human dopamine D2 receptor expressed in HEK293 cells at 0.1 uM after 150 mins by liquid scintillation counting; format: cell-based; outline: as §1
D(3) dopamine receptor [6] = biological target: T2, D(3) dopamine receptor; assay: Displacement of [3H]-sulpiride from human dopamine D3 receptor expressed in HEK293 cells at 0.1 uM after 150 mins by liquid scintillation counting; format: cell-based; outline: as §1

T2 sequence (P35462 whole entry): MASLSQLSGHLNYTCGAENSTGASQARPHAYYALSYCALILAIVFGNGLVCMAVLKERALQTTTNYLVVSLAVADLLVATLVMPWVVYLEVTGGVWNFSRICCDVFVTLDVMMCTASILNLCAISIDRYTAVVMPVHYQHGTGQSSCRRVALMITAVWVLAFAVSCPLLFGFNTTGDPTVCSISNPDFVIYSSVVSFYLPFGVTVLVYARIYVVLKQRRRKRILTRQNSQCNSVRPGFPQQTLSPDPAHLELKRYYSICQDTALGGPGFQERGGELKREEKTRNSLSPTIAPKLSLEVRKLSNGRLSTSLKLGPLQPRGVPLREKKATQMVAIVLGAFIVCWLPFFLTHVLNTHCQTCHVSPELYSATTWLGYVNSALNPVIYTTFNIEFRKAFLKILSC
T1 sequence (P14416 whole entry): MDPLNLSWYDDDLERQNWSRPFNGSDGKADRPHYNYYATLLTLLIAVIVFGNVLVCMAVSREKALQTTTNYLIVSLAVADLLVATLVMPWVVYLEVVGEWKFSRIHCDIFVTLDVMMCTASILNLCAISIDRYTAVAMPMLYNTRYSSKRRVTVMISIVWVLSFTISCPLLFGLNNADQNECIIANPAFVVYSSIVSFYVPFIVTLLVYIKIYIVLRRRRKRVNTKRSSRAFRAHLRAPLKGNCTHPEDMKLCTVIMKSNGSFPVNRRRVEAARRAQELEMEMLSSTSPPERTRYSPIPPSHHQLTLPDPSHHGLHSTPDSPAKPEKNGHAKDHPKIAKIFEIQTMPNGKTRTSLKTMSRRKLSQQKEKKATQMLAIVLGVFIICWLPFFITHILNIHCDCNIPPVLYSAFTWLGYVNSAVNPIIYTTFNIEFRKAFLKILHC

inhibition (D(2) dopamine receptor [5]) | inhibition (D(3) dopamine receptor [6]) | further results | SMILES
 |  | inhibition (D(2) dopamine receptor [1]): -0.6%; inhibition (D(3) dopamine receptor [2]): 15.1% | CCCN(CCCCN1CCN(c2ccc(Cl)cc2Cl)CC1)c1noc(-c2ccccc2)n1
 |  | Ratio Ki (Homo sapiens): 7.7 and 4.4 | Clc1ccc(N2CCN(CCCCNc3noc(-c4ccccc4)n3)CC2)c(Cl)c1 [listing 1 of 3 here]
 |  | Ki (D(3) dopamine receptor [3]): 290 nM; Ki (D(2) dopamine receptor [4]): 1.29 µM | Clc1ccc(N2CCN(CCCCNc3noc(-c4ccccc4)n3)CC2)c(Cl)c1 [listing 2 of 3 here]
 |  | inhibition (D(2) dopamine receptor [1]): 10.6%; inhibition (D(3) dopamine receptor [2]): 3.2% | CCCN(CCCCN1CCN(c2ccccc2F)CC1)c1noc(-c2ccccc2)n1
 |  | Ki (D(3) dopamine receptor [3]): 810 nM; Ki (D(2) dopamine receptor [4]): 6.23 µM | Clc1ccc(N2CCN(CCCCNc3noc(-c4ccccc4)n3)CC2)c(Cl)c1 [listing 3 of 3 here]
-2.6% and 8.3% |  | Ratio Ki (Homo sapiens): 297; Ki (D(3) dopamine receptor [3]): 270 nM; Ki (D(2) dopamine receptor [4]): 79.6 µM | Clc1ccc(N2CCN(CCCCNc3noc(-c4ccccc4)n3)CC2)cc1
 |  | Ki (D(2) dopamine receptor [4]): > 23.9 µM | O=C(NCCCCN1CCN(c2ccc(Cl)cc2Cl)CC1)c1cc2ccccc2[nH]1
12.7% | 14.2% |  | Clc1ccc(N2CCN(CCCCNc3noc(-c4ccc(Br)cc4)n3)CC2)c(Cl)c1
28.3% and 40.4% | 37% and 41.5% |  | Clc1cccc(-c2nc(NCCCCN3CCN(c4ccc(Cl)cc4Cl)CC3)no2)c1
15.2% and 40% | 33.8% and 16.6% |  | Clc1ccc(-c2nc(NCCCCN3CCN(c4ccc(Cl)cc4Cl)CC3)no2)cc1
69.8% | 50.7% |  | Fc1ccccc1N1CCN(CCCCNc2noc(-c3ccccc3)n2)CC1
8.8% and 22.8% | 36.6% and 11.8% |  | N#Cc1ccc(-c2nc(NCCCCN3CCN(c4ccc(Cl)cc4Cl)CC3)no2)cc1
19.8% | 35.3% |  | FC(F)(F)c1cccc(N2CCN(CCCCNc3noc(-c4ccccc4)n3)CC2)c1
 |  | inhibition (D(2) dopamine receptor [1]): 17.8%; inhibition (D(3) dopamine receptor [2]): 9.7% | CCCN(CCCCN1CCN(c2cccc(C(F)(F)F)c2)CC1)c1noc(-c2ccccc2)n1
 |  | inhibition (D(2) dopamine receptor [1]): 50.1%; inhibition (D(3) dopamine receptor [2]): 22.1% | CCCN(CCCCN1CCN(c2cccc(Cl)c2Cl)CC1)c1noc(-c2ccccc2)n1
5.6% and 5.4% | 4.2% and 7.7% |  | COc1ccccc1-c1nc(NCCCCN2CCN(c3ccc(Cl)cc3Cl)CC2)no1
7.8% and 17.9% | 9.5% and 14.8% |  | Clc1ccc(N2CCN(CCCCNc3noc(-c4ccccn4)n3)CC2)c(Cl)c1
